The assay concerns Vibrio harveyi BB721 quorum sensing luminescence, 9 h. The assay can be described thus: inhibitors of constitutive quorum-sensing luminescence in V. harveyi, dose response, counter-screen for AI-2 quorum sensing inhibitor project, strain BB721 constitutive-on, dry powder (AID 493104). Summed up: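 Buffer or medium: AB (autoinducer bioassay) medium. Material: V. harveyi BB721, constitutive-on quorum sensing strain. Times: 9 h exposure, 30 °C.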
With `O=C1C=C/C(=C/Br)O1`, the AC50 (usually the midpoint of the concentration-response curve, whichever way the signal moves) was 6.43 µM.

Take `COc1cc(NC(=O)CN2C(=O)NC(c3ccccc3)(c3ccccc3)C2=O)cc(OC)c1`: the AC50 was 0.919 µM.

On to `Cc1cccc(NS(=O)(=O)c2ccc(Oc3ccccc3)cc2)n1`, for which the AC50 was 12.4 µM.

For the compound `CCc1ccc(S(=O)(=O)Nc2ccc(Br)cn2)cc1`, the AC50 is 11.9 µM.

Take `C=Cn1c(C(=O)O)ccc1-c1ccc(CC)cc1`: the AC50 is 13.8 µM.

Source of the values: PubChem BioAssay AID493104 (Broad Institute, 2011).
